# Bioassay records: PubChem BioAssay, The Scripps Research Institute Molecular Screening Center
# GPR7 antagonist: antagonists of human GPR7 (neuropeptides B/W receptor 1). P48145. GPR7-expressing cells, fluorescence antagonist assay. inhibition, % at 4.4 µM. 1.1% of 290,000 active; in the data active = inhibition above about 16%, passing the limit was not always enough;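 also: cells stimulated with the agonist NPW; 0% = agonist with vehicle and 100% = vehicle without agonist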
# Target sequence (P48145 whole entry, looked up): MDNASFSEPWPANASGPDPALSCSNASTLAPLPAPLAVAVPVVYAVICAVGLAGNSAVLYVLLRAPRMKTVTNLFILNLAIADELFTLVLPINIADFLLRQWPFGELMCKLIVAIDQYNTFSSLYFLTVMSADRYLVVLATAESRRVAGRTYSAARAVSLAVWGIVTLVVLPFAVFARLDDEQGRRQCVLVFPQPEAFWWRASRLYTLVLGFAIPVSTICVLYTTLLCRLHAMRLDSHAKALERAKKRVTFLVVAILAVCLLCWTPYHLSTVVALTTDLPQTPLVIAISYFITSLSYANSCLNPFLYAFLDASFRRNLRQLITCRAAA
# OX1R antag-1: OX1R (human) antagonism | OX1R-expressing cells, FRET antagonist read-out | 1.8% of 330,000 active | inhibition, % at 6.6 µM | O43613; in the data active = inhibition mostly above about 38%, no sharp cut-off; inactive = mostly below about 40%;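 also: 0% = agonist challenge alone and 100% = reference antagonist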
# CHO parental Ca: signal in parental CHO cells, OX1R antagonist counter-screen; 0.63% of 330,000 active; parental CHO-K1, ATP-induced calcium, Fluo-8 fluorescence; inhibition, % at 5.6 µM; AID 463079;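 active = inhibition above that plate's mean sample inhibition plus 3 SD, cut at about 26% in these data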;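 also: 0% = ATP-challenged DMSO wells and 100% = DMSO wells without ATP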
#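 Test system: untransfected parental CHO cell line; also added: ATP stimulus; dosing: 5.6 µM, single dose; signal: calcium-sensitive Fluo-8 fluorescence; measure: percent inhibition of ATP-evoked calcium rise, normalized to controls; benchmarks: low control ATP plus DMSO, high control DMSO only; replication: one well per compound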
# TAAR1 antag: antagonists of human TAAR1; inhibition, % at 3 µM; Q96RJ0; CHO RD-HGA16 TAAR1, Fluo-8 calcium fluorescence, antagonist; AID 624466; 1.5% of 360,000 active;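 active = inhibition above a per-plate cutoff, the mean inhibition of test compounds on that plate plus 3 SD, cut at about 49% in these data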;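 also: 0% = DMSO plus EC80 beta-PEA response and 100% = DMSO alone without agonist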
# Target sequence (Q96RJ0 whole entry, looked up): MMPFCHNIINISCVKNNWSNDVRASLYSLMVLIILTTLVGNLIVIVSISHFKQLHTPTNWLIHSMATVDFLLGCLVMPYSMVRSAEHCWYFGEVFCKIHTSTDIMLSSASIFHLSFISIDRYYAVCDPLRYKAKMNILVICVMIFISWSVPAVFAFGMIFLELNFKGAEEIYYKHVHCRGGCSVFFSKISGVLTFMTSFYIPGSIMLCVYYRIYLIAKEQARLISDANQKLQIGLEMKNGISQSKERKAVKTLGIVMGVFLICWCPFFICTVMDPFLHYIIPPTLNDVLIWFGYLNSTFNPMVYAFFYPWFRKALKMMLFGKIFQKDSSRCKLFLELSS
#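 Material: RD-HGA16 CHO cells with stable hTAAR1 and Gα16; Dosing: single nominal final test compound concentration of 3 µM; Schedule: seeding 17-24 h prior, 75-min 37 °C, 30-min RT dye loading; Detection: kinetic Fluo-8 calcium fluorescence measurement; Measure: % inhibition from peak post-agonist over basal fluorescence ratio; Benchmarks: vehicle and agonist controls.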
# TAAR1 agonist: agonists of human TAAR1 | Q96RJ0 | CHO RD-HGA16 TAAR1, Fluo-8 calcium fluorescence; vehicle wells 0%, saturating PEA agonist 100% | activation, % at 3 µM | 0.99% of 360,000 active | AID 624467;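 active = activation above the mean activation of all test compounds in the run plus 3 SD, cut at about 38% in these data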
#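 Test system: RD-HGA16 (CHO) cells co-expressing Gα16 and hTAAR1; dosing: one-point dosing at 3 µM (nominal); timing: 17-24 h seeding, 75 min 37 °C dye, 30 min RT; signal: kinetic Fluo-8 calcium fluorescence; read-out basis: % activation relative to PEA EC100 response; controls: DMSO and PEA EC100; replicates: n 1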
# OX1R antag-2: antagonists of human orexin 1 receptor | AID 434989 | inhibition, % at 5 µM | O43613 | CHO/OX1R cells, Fluo-8 calcium fluorescence, orexin A | 0.43% of 330,000 active;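 active = inhibition above its plate's threshold, mean inhibition of all tested compounds on the plate plus 3 SD, cut at about 37% in these data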;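 also: 0% = orexin A challenge wells and 100% = SB-334867-A antagonist wells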
# OX1R HTRF conf: confirmation of human orexin 1 receptor antagonists, HTRF format; shares compounds with OX1R antag-1; OX1R-expressing cells, HTRF antagonist assay; inhibition, % at 6.6 µM; 49% of 1,800 active; in the data active = inhibition above about 55%;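 also: CHO cells expressing OX1R stimulated with orexin A at about EC80; 0% = agonist challenge alone and 100% = reference antagonist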
# CHO-K1 HTRF: counter-screen for OX1R antagonists: effect in parental CHO-K1 cells; shares compounds with OX1R antag-1; HTRF counterscreen; inhibition, % at 6.6 µM; 48% of 1,800 active; in the data active = inhibition above about 17%;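 also: 0% = agonist challenge with vehicle and 100% = vehicle alone without agonist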
# * hit, by the source's call; . = no result given. Rows were chosen to be rich in hits. Some 4.5% of all compounds tested hit in one or more screens of this group.
SMILES,GPR7 antagonist,OX1R antag-1,CHO parental Ca,TAAR1 antag,TAAR1 agonist,OX1R antag-2,OX1R HTRF conf,CHO-K1 HTRF
COc1ccc(CNC(=O)c2cccnc2Sc2ccc(Cl)cc2)cc1,-5,6,-6,.,.,-18,.,.
Cc1ccc(C(C)C)c(OCC(=O)c2c(O)c3ccccc3oc2=O)c1,-8,82*,-8,7,-6,-14,36,2
CCn1c2ccccc2c2nc3cc(OC)c(OC)cc3nc21,7,27,-11,1,11,-3,.,.
Cc1c(NC(=O)CN2C(=O)C3C4C=CC(C4)C3C2=O)c(=O)n(-c2ccccc2)n1C (stereo not drawn),-12,7,-9,4,4,2,.,.
COCCn1c(SCC(=O)Nc2nc3ccccc3s2)nnc1-c1ccoc1C,-11,81*,-20,-11,11,-9,37,3
CCN1C/C(=C/c2ccc(OC)c(O)c2)C(=O)/C(=C/c2ccc(OC)c(O)c2)C1,13,16,-16,2,4,-23,.,.
O=C(CC1C(=O)NCCN1CC1CCCCC1)NCc1ccc(F)cc1 (stereo not drawn),-1,5,-22,5,0,-16,.,.
COC(=O)Cn1c(=NC(=O)c2cc(OC)cc(OC)c2)sc2cc(OC)ccc21,3,20,-4,4,6,-15,.,.
O=[N+]([O-])c1cccc(-c2ccc3nnc(SCc4ccccn4)n3n2)c1,-6,77*,-11,-7,3,-18,45,36*
COCc1nnc(NC(=O)c2cc(C(=O)OC)cc([N+](=O)[O-])c2)s1,-11,90*,-4,-3,9,-8,42,46*
COc1cc([N+](=O)[O-])c(C(=O)N2CCOCC2)c([N+](=O)[O-])c1,-5,94*,-5,-10,2,10,45,42*
O=C1c2ccccc2C(=O)N1Cc1ccco1,-9,12,-7,11,0,-7,.,.
Nc1c([N+](=O)[O-])cnnc1-c1ccccc1,-10,80*,-8,-13,1,2,93*,101*
COCCn1c(=N)c(C(=O)NCc2ccco2)cc2c(=O)n3cc(C)ccc3nc21,0,108*,-6,-11,0,-21,49,69*
Cc1ccccc1NC(=O)Cc1nc(COC(=O)c2ncc(Cl)c(Cl)c2Cl)cs1,.,.,.,45,5,.,.,.
CC(=O)c1ccc(OCC(=O)Nc2c(C)nn(-c3ccccc3)c2C)cc1,.,91*,-8,16,9,-8,27,7
O=C(O)c1ccc(N=Nc2c(O)ccc3ncccc23)cc1,-10,18,5,-4,-2,-3,.,.
COCCCNC(=S)N1CCN(c2nc(-c3ccccc3)cs2)CC1,1,22,-1,37,10,-16,.,.
O=C(NCCc1ccccc1)C1CCCN1C(=O)Nc1ccc(Cl)cc1 (stereo not drawn),0,4,-15,-8,2,-18,.,.
COc1ccc(OC)c(S(=O)(=O)N2CCC(C(=O)NC3CCCC3)CC2)c1,-8,15,-4,-15,0,-16,.,.
CCCN1CCN(c2ccc([N+](=O)[O-])cc2C#N)CC1,2,83*,-13,8,3,-19,39,46*
O=C(Nc1ccc2oc(-c3ccccc3)nc2c1)C1CCCO1 (stereo not drawn),-5,98*,-10,9,2,12,46,11
O=C(NCc1cccnc1)c1cc(C2CCCCN2C(=O)c2ccc(Cl)cc2)on1 (stereo not drawn),.,.,.,-23,0,.,.,.
COCCN1Cc2cc(C(=O)OC)c3c(c2C1=O)c1cc(F)ccc1n3S(=O)(=O)c1ccc(C)cc1,.,.,.,-47,-2,.,.,.
CC(C)CC(N)c1csc(Nc2ncccn2)n1 (stereo not drawn),.,.,.,6,1,.,.,.
SMILES,GPR7 antagonist,OX1R antag-1,CHO parental Ca,TAAR1 antag,TAAR1 agonist,OX1R antag-2,OX1R HTRF conf,CHO-K1 HTRF
COc1cc2c(=O)n(CCC(=O)NCC3CCCO3)c(=O)n(CC(=O)c3ccc(Cl)cc3)c2cc1OC (stereo not drawn),-11,93*,-4,-34,3,-35,27,2
CC1(C(=O)NCC2CCCCC2)CCN1C(=O)Cc1ccc(-c2ccccc2)cc1 (stereo not drawn),.,.,.,12,5,.,.,.
COc1ccc2cc3cc(C(=O)NCCCN4CCOCC4)oc3nc2c1,8,135*,-3,-20,0,-13,56*,35*
COc1ccc(C2CCc3cc4c(cc3C2=NOC(C)=O)OCO4)cc1OC (stereo not drawn),.,.,.,-6,2,.,.,.
O=C1OCc2cccc([N+](=O)[O-])c21,-5,79*,3,-4,1,5,31,33*
CN(C)CCCNc1ccc(-c2nn(C)c(=O)c3ccccc23)cc1[N+](=O)[O-],-5,118*,-9,13,1,-12,31,40*
CN(C)CCCN(C(=O)COc1ccccc1)c1nc2ccc(F)cc2s1,-12,8,-13,0,11,-30,.,.
CN(C)c1ccc(N=Nc2nc3ccccc3n2C)cc1,14,106*,-9,-21,-2,15,107*,29*
CC1CCN(S(=O)(=O)CCNC(=O)c2ccccc2)CC1,.,89*,-8,4,2,-12,9,2
CSc1nc2n(n1)C(c1cccs1)C1=C(CCCC1=O)N2 (stereo not drawn),-21,106*,-12,-13,2,-11,16,3
O=C(NCc1ccco1)c1ccc(C(=O)NCc2ccco2)cc1,.,.,.,-7,3,.,.,.
O=c1c2ccccc2nc2c3ccccc3c(NCc3ccccn3)nn12,-6,90*,-18,11,9,4,88*,7
O=C(Nc1ccc(N2CCCCC2)c(Cl)c1)c1ccc(N2CCOCC2)c([N+](=O)[O-])c1,-3,14,-12,25,6,9,.,.
Cc1cc(C=O)c(C)n1-c1ccc(N2CCCCC2)c([N+](=O)[O-])c1,-4,17,-12,4,12,13,.,.
O=C(N/N=C/c1ccc([N+](=O)[O-])s1)c1ccccc1,-2,107*,-11,18,1,-4,36,52*
Cc1ccc(Cc2nnc(SCC(=O)Nc3ccccc3Cl)[nH]c2=O)cc1,.,25,1,-10,1,-4,.,.
CCCC(=O)OCCNc1cc(Sc2nccn2C)c2nonc2c1[N+](=O)[O-],-1,91*,29,7,0,25,72*,60*
